ChEMBL document CHEMBL2069254, “Synthesis and one-electron reduction characteristics of radiation-activated prodrugs possessing two 5-fluorodeoxyuridine units” (Bioorg Med Chem, 2012)
The source made the active and inactive calls. The calls are words filed in the database; no cut-off is given here.

Tests used:
A549 [1] = test: Cytotoxicity against human A549 cells after 72 hrs by microplate reader method; format: functional, cell-based; conditions: A549, 72 h
How it was run: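 A549 cells grown in DMEM with 10% FBS and 1% streptomycin/penicillin, seeded at 1500 cells/well, cultured 24 h at 37 °C in 5% CO2/95% air. Exposed to a concentration series under aerobic conditions for 72 h. Viability read by WST-8 (CCK-8) after 30 min at 37 °C; IC50 estimated from viability curves.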

[2] = Radiation stability assessed as compound decomposition at 100 uM after exposing to 6.0 Gy/min X-ray irradiation aqueous solution containing 2-methyl-2-propanol under hypoxic conditions by HPLC; format: physicochemical; conditions: buffer
[3] = Radiation stability assessed as 5-fluorodeoxyuridine formation at 100 uM after exposing to 6.0 Gy/min X-ray irradiation aqueous solution containing 2-methyl-2-propanol under hypoxic conditions by HPLC; format: physicochemical; conditions: buffer
[4] = Radiation stability assessed as compound decomposition at 100 uM after exposing to 6.0 Gy/min X-ray irradiation aqueous solution containing 2-methyl-2-propanol under aerobic conditions by HPLC; format: physicochemical; conditions: buffer
[5] = Radiation stability assessed as 5-fluorodeoxyuridine formation at 100 uM after exposing to 6.0 Gy/min X-ray irradiation aqueous solution containing 2-methyl-2-propanol under aerobic conditions by HPLC; format: physicochemical; conditions: buffer
A549 [6] = test: Cytotoxicity against human A549 cells incubated with 125 uM compound for 12 hrs followed by pre-irradiated 30 to 6 Gy/min X-ray irradiation measured after 72 hrs under hypoxic conditions by microplate reader method; format: functional, cell-based
How it was run: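 A549 cells seeded at 1500 cells/well and held 6 h at 37 °C under hypoxia (<0.3% O2). Compound added, then 12 h hypoxic incubation at 37 °C. Plates kept hypoxic and X-irradiated at 6 Gy, then incubated 72 h aerobically. Viability read by WST-8 (CCK-8). Mean ± S.D., n = 9.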

A549 [7] = test: Cytotoxicity against human A549 cells exposed to 1 uM compound pre-irradiated 30 to 120 Gy/min X-ray irradiation measured after 72 hrs under aerobic conditions by microplate reader method; format: functional, cell-based
How it was run: (§1)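 Compound dissolved in DMEM and X-irradiated (6.0 Gy/min) in a sealed glass ampoule at ambient temperature, under hypoxic or aerobic conditions. A549 cells were seeded at 1500 cells/well and grown 24 h at 37 °C aerobically, then incubated with the irradiated solution aerobically for 72 h. Viability read by WST-8 (CCK-8). Mean ± S.D., n = 6.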

A549 [8] = test: Cytotoxicity against human A549 cells exposed to 1 uM compound pre-irradiated 30 to 120 Gy/min X-ray irradiation measured after 72 hrs under hypoxic conditions by microplate reader method; format: functional, cell-based; how it was run: as §1

| SMILES | Drug degradation [2] [nmol/J] | Drug metabolism [3] [nmol/J] | Drug degradation [4] [nmol/J] | Drug metabolism [5] [nmol/J] | IC50 (A549 [1]) [nM] | Activity (A549 [6]) | Activity (A549 [7]) | Activity (A549 [8]) |
| --- | --- | --- | --- | --- | --- | --- | --- | --- |
| O=c1[nH]c(=O)n([C@H]2C[C@H](O)[C@@H](CO)O2)cc1F [FLOXURIDINE] |  |  |  |  | 12.4 |  |  |  |
| O=c1c(F)cn([C@H]2C[C@H](O)[C@@H](CO)O2)c(=O)n1CCCn1c(=O)c(F)cn([C@H]2C[C@H](O)[C@@H](CO)O2)c1=O | 148.8 | < 1 | 140.3 | 1.4 |  |  |  |  |
| CC(=O)Cn1c(=O)c(F)cn([C@H]2C[C@H](O)[C@@H](CO)O2)c1=O | 312.5 | 50.9 |  |  |  |  |  |  |

More lines, main results first:

| Drug degradation [2] [nmol/J] | Drug metabolism [3] [nmol/J] | Drug degradation [4] [nmol/J] | Drug metabolism [5] [nmol/J] | SMILES | IC50 (A549 [1]) [nM] | Activity (A549 [6]) | Activity (A549 [7]) | Activity (A549 [8]) |
| --- | --- | --- | --- | --- | --- | --- | --- | --- |
| 319.1 | 125.9 | 173.6 | 14.5 | O=C(Cn1c(=O)c(F)cn([C@H]2C[C@H](O)[C@@H](CO)O2)c1=O)Cn1c(=O)c(F)cn([C@H]2C[C@H](O)[C@@H](CO)O2)c1=O | 4660 | inactive | inactive | Active |
| 291 | 115.3 | 177.2 | 26.2 | CC(C(=O)C(C)n1c(=O)c(F)cn([C@H]2C[C@H](O)[C@@H](CO)O2)c1=O)n1c(=O)c(F)cn([C@H]2C[C@H](O)[C@@H](CO)O2)c1=O (stereo not given in full) | 1040 |  |  |  |
